Reference: article PMC4550085 (Chemical communications (Cambridge, England), 2015)

Assays:
HeLa cells [1] = assay: FACS analysis of total cellular uptake of Rho-labelled CPPs; format: cell-based; settings: for Total cellular uptake (MFI^Rho, %): relative to Tat (100%), 5 µM Rho-labelled peptide, 2 h
Method in brief: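 Total uptake: HeLa cells were treated for 2 h with 5 µM rhodamine-labelled peptide and analysed by FACS with excitation at 561 nm. MFI was background-subtracted. Values are relative to the Tat conjugate (100%) and are mean ± SD of three independent experiments.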

HeLa cells [2] = assay: Endosomal escape efficiency calculated from NF and Rho MFI; format: cell-based; settings: for Endosomal escape efficiency (γ, %): relative to Tat (100%), calculated from MFI^NF/MFI^Rho; for endosomal escape efficiency relative to Tat: γ=(MFI NF/MFI Rho)/(MFI Tat NF/MFI Tat Rho), HeLa cells, 5 µM
HeLa cells [3] = assay: FACS analysis of cytosolic delivery of NF-labelled CPPs; format: cell-based; settings: 2 h; for Cytosolic delivery (MFI^NF, %): relative to Tat (100%), 5 µM NF-labelled peptide; for cytosolic delivery efficiency relative to Tat: 5 µM NF-labelled peptides
Method in brief: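 HeLa cells were exposed for 2 h to 5 µM naphthofluorescein-labelled peptide and analysed by FACS with excitation at 633 nm. Background fluorescence was subtracted from the mean fluorescence intensity (MFI). Values are relative to the Tat conjugate (100%) and are mean ± SD of three independent experiments.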

HeLa cells [4] = assay: Live-cell confocal microscopy of labelled CPPs; format: cell-based; settings: 5 µM for 2 h
[5] = previously shown; cited from earlier work
HeLa cells [6] = assay: MTT cytotoxicity assay; format: cell-based; settings: up to 25 µM concentration
[7] = cited from earlier work
[8] = pH titration of fluorescence intensity of the dyes and CPP-dye adducts; format: physicochemical

Substance | Total cellular uptake (MFI^Rho, %) (HeLa cells [1]) | Endosomal escape efficiency (γ, %) (HeLa cells [2]) | Cytosolic delivery (MFI^NF, %) (HeLa cells [3]) | intracellular fluorescence pattern (HeLa cells [4]) | total cellular uptake relative to Tat (HeLa cells [1]; 5 µM Rho-labelled peptides) | cytosolic delivery efficiency relative to Tat and R9 [5] | cytotoxicity, MTT assay (HeLa cells [6]) | cytosolic delivery efficiency relative to Tat, pCAP-based assay [7] | endosomal escape efficiency relative to Tat (HeLa cells [2]) | cytosolic delivery efficiency relative to Tat (HeLa cells [3]) | pH profile of CPP-dye adduct compared with the unmodified dye ([8]; dye attached to the glutamine side chain of cFΦR4, pH titration) | change in fluorescence intensity with pH ([8]; pH range of 5–10, Ex/Em 545/590 nm)
YGRKKRRQRRR [Tat] | 100% | 100% | 100% | diffuse fluorescence in both cytoplasmic and nuclear regions | – | – | – | – | – | – | – | –
cyclo(FΦRRRRQ) (head to tail) [cFΦR4] | – | 433% | 1006% | – | 2.3 fold | 4–12 fold | Neither peptide showed any significant toxicity | 12 fold | 4.3 fold | ~ 10 fold | essentially identical pH profiles | –
nonaarginine [R9] | 114% | 173% | 197% | diffuse fluorescence in both cytoplasmic and nuclear regions | – | – | – | 3 fold | 1.7 fold | ~ 2 fold | – | –
rhodamine | – | – | – | – | – | – | – | – | – | – | – | no significant change in fluorescence intensity
